Tested on: Fibroblast
Assay: Multiplex assay against human fibroblast
Format: toxicity, cell-based
Method in brief: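 Cells were classed with CellPathfinder machine-learning gating, first as Hoechst high-intensity objects or normal cells, then (normal cells) as healthy, pyknosed or fragmented nuclei, and finally (pyknosed cells) as mitotic or apoptotic. Staining of live cells at seeding used Hoechst33342, BioTracker Green Microtubule Cytoskeleton Dye, MitoTracker Red and Annexin V Alexa Fluor 680, with imaging on a CQ1 microscope at 37°C and 5% CO2 after compound addition. Tubulin, mitochondrial-mass and membrane-permeability phenotypes are per cents of healthy-nucleus cells.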

[1] = 12 h, 1 µM, compound concentration 1 uM, replicate 1
[2] = 12 h, 1 µM, compound concentration 1 uM, replicate 2
[3] = 12 h, 10 µM, compound concentration 10 uM, replicate 1
[4] = 12 h, 10 µM, compound concentration 10 uM, replicate 2
[5] = 24 h, 1 µM, compound concentration 1 uM, replicate 1
[6] = 24 h, 1 µM, compound concentration 1 uM, replicate 2
[7] = 24 h, 10 µM, compound concentration 10 uM, replicate 1
[8] = 24 h, 10 µM, compound concentration 10 uM, replicate 2
[9] = 48 h, 1 µM, compound concentration 1 uM, replicate 1
[10] = 48 h, 1 µM, compound concentration 1 uM, replicate 2
[11] = 48 h, 10 µM, compound concentration 10 uM, replicate 1
[12] = 48 h, 10 µM, compound concentration 10 uM, replicate 2

## CN1CCN(c2cc(-c3ccccc3)nc(N)n2)CC1
[1]
  Population Apoptotic (%): 47%
  Population Fragmented Nuclei (%): 15%
  Population Healthy Nuclei (%): 68%
  Population Hoechst High Intensity Objects (%): 2%
  Population Membrane Permeable-Phenotype (%): 1%
  Population Mitochondria Different-Phenotype (%): 10%
  Population Mitotic Cells (%): 52%
  Population Normal (%): 97%
  Population Pyknosed Nuclei (%): 15%
  Population Tubulin-Different-Phenotype (%): 25%
  Total Cell Count: 135
[2]
  Population Apoptotic (%): 37%
  Population Fragmented Nuclei (%): 28%
  Population Healthy Nuclei (%): 45%
  Population Hoechst High Intensity Objects (%): 5%
  Population Membrane Permeable-Phenotype (%): 11%
  Population Mitochondria Different-Phenotype (%): 11%
  Population Mitotic Cells (%): 62%
  Population Normal (%): 94%
  Population Pyknosed Nuclei (%): 26%
  Population Tubulin-Different-Phenotype (%): 66%
  Total Cell Count: 97
[3]
  Population Apoptotic (%): 48%
  Population Fragmented Nuclei (%): 16%
  Population Healthy Nuclei (%): 67%
  Population Hoechst High Intensity Objects (%): 2%
  Population Membrane Permeable-Phenotype (%): 0%
  Population Mitochondria Different-Phenotype (%): 6%
  Population Mitotic Cells (%): 51%
  Population Normal (%): 97%
  Population Pyknosed Nuclei (%): 15%
  Population Tubulin-Different-Phenotype (%): 44%
  Total Cell Count: 216
[4]
  Population Apoptotic (%): 36%
  Population Fragmented Nuclei (%): 40%
  Population Healthy Nuclei (%): 36%
  Population Hoechst High Intensity Objects (%): 7%
  Population Membrane Permeable-Phenotype (%): 10%
  Population Mitochondria Different-Phenotype (%): 12%
  Population Mitotic Cells (%): 64%
  Population Normal (%): 92%
  Population Pyknosed Nuclei (%): 22%
  Population Tubulin-Different-Phenotype (%): 67%
  Total Cell Count: 118
[5]
  Population Apoptotic (%): 75%
  Population Fragmented Nuclei (%): 17%
  Population Healthy Nuclei (%): 65%
  Population Hoechst High Intensity Objects (%): 2%
  Population Membrane Permeable-Phenotype (%): 1%
  Population Mitochondria Different-Phenotype (%): 3%
  Population Mitotic Cells (%): 25%
  Population Normal (%): 97%
  Population Pyknosed Nuclei (%): 16%
  Population Tubulin-Different-Phenotype (%): 19%
  Total Cell Count: 145
[6]
  Population Apoptotic (%): 47%
  Population Fragmented Nuclei (%): 36%
  Population Healthy Nuclei (%): 44%
  Population Membrane Permeable-Phenotype (%): 8%
  Population Mitochondria Different-Phenotype (%): 8%
  Population Mitotic Cells (%): 52%
  Population Pyknosed Nuclei (%): 18%
  Population Tubulin-Different-Phenotype (%): 50%
  Total Cell Count: 106
[7]
  Population Apoptotic (%): 41%
  Population Fragmented Nuclei (%): 12%
  Population Healthy Nuclei (%): 70%
  Population Hoechst High Intensity Objects (%): 2%
  Population Membrane Permeable-Phenotype (%): 1%
  Population Mitochondria Different-Phenotype (%): 6%
  Population Mitotic Cells (%): 58%
  Population Normal (%): 97%
  Population Pyknosed Nuclei (%): 17%
  Population Tubulin-Different-Phenotype (%): 41%
  Total Cell Count: 213
[8]
  Population Apoptotic (%): 29%
  Population Fragmented Nuclei (%): 33%
  Population Healthy Nuclei (%): 43%
  Population Membrane Permeable-Phenotype (%): 4%
  Population Mitotic Cells (%): 70%
  Population Pyknosed Nuclei (%): 23%
  Population Tubulin-Different-Phenotype (%): 64%
  Total Cell Count: 107
[9]
  Population Apoptotic (%): 70%
  Population Fragmented Nuclei (%): 22%
  Population Healthy Nuclei (%): 62%
  Population Hoechst High Intensity Objects (%): 2%
  Population Membrane Permeable-Phenotype (%): 0%
  Population Mitochondria Different-Phenotype (%): 2%
  Population Mitotic Cells (%): 30%
  Population Normal (%): 97%
  Population Pyknosed Nuclei (%): 15%
  Population Tubulin-Different-Phenotype (%): 20%
  Total Cell Count: 137
[10]
  Population Apoptotic (%): 50%
  Population Fragmented Nuclei (%): 36%
  Population Healthy Nuclei (%): 49%
  Population Hoechst High Intensity Objects (%): 3%
  Population Membrane Permeable-Phenotype (%): 2%
  Population Mitochondria Different-Phenotype (%): 6%
  Population Mitotic Cells (%): 50%
  Population Normal (%): 96%
  Population Pyknosed Nuclei (%): 14%
  Population Tubulin-Different-Phenotype (%): 54%
  Total Cell Count: 101
[11]
  Population Apoptotic (%): 40%
  Population Fragmented Nuclei (%): 26%
  Population Healthy Nuclei (%): 58%
  Population Hoechst High Intensity Objects (%): 3%
  Population Membrane Permeable-Phenotype (%): 0%
  Population Mitochondria Different-Phenotype (%): 0%
  Population Mitotic Cells (%): 59%
  Population Normal (%): 96%
  Population Pyknosed Nuclei (%): 14%
  Population Tubulin-Different-Phenotype (%): 31%
  Total Cell Count: 227
[12]
  Population Apoptotic (%): 66%
  Population Fragmented Nuclei (%): 50%
  Population Healthy Nuclei (%): 39%
  Population Membrane Permeable-Phenotype (%): 9%
  Population Mitochondria Different-Phenotype (%): 9%
  Population Mitotic Cells (%): 33%
  Population Pyknosed Nuclei (%): 10%
  Population Tubulin-Different-Phenotype (%): 60%
  Total Cell Count: 114

From ChEMBL document CHEMBL5058577, “EUbOPEN Chemogenomics Library 2 (Multiplex)” (2022)
